Bounds are passed on as bounds.

24 compounds from ChEMBL document CHEMBL1140496, “Discovery of N-phenyl nicotinamides as potent inhibitors of Kdr” (Bioorg Med Chem Lett, 2007) can be followed below.

Series [1] has as its target T1, Vascular endothelial growth factor receptor 2 (Homo sapiens, UniProt P35968). Put plainly: Inhibition of phosphorylated-Kdr after 30 mins.
Series [2] relates to HUVEC. Put plainly: Antiproliferative activity against bFGF-driven HUVEC. Format: functional, cell-based. Conditions: Homo sapiens.
Series [3] has as its system HUVEC. Put plainly: Antiproliferative activity against VEGF-driven HUVEC. Format: functional, cell-based. The settings on record: Homo sapiens.
Series [4] in a line: AUC in rat at 100 mg/kg. The settings on record: plasma. Format: ADME, organism-based. Further details: dose 100 mg/kg.
For a further series, the system named is A-431. Put plainly: Antitumor activity in A431 cells xenografted po dosed nude mouse assessed as delay in disease progression administered twice daily. Format: functional, organism-based. Conditions: Homo sapiens. In outline: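 Nude mice bearing A431 human […] epidermoid carcinoma xenografts received oral doses twice daily at 37.5, 75 or 150 mg/kg, against vehicle. Tumor size (cubic mm) was followed from about day 5 to day 23, with percent body weight also tracked. Groups were compared by p-values.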

Series [5] deals with T1, Vascular endothelial growth factor receptor 2. Put plainly: Inhibition of unphosphorylated-Kdr after 30 mins.
A short description of series [6]: Clearance in rat at 100 mg/kg. Format: ADME, organism-based. Further details: dose 100 mg/kg. Conditions: in vivo.
Series [7] in a line: Bioavailability in rat at 100 mg/kg. Format: ADME, organism-based. Conditions: in vivo.

T1 sequence (P35968 whole entry): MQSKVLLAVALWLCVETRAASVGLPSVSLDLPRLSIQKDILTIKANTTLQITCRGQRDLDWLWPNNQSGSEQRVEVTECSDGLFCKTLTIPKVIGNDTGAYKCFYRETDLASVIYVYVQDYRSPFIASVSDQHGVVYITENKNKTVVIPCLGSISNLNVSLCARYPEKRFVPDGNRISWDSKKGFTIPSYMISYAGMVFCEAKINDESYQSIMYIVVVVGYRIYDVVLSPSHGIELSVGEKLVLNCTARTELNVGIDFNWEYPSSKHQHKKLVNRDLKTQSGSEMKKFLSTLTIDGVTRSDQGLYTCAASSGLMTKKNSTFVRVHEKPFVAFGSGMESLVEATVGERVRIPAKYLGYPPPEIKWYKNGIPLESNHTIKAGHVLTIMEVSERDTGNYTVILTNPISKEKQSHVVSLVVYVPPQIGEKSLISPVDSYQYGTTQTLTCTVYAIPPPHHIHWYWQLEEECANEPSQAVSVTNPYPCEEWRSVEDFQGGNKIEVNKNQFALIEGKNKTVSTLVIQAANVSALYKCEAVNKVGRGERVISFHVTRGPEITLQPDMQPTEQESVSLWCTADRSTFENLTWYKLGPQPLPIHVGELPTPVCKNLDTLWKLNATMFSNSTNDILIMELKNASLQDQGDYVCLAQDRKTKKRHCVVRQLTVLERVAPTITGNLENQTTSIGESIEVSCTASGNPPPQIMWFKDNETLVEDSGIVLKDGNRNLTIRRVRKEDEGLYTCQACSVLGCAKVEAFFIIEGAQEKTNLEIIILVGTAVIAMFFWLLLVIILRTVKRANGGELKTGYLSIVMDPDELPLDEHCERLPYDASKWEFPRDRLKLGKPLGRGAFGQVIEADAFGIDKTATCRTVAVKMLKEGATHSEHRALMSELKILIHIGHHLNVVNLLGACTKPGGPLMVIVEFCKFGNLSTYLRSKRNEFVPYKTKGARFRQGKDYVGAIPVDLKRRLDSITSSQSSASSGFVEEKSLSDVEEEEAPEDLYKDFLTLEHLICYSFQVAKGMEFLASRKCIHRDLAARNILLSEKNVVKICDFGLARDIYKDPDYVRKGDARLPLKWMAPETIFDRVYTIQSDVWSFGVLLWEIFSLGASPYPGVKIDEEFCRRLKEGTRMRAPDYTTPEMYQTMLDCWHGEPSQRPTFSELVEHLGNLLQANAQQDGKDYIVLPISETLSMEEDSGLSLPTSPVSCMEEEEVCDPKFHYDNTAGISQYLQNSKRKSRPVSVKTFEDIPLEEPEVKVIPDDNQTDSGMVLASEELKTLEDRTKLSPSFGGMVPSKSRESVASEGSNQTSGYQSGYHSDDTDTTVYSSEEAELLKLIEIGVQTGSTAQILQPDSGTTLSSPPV

By Ki is commonly meant a dissociation constant, usually derived from enzyme kinetics or from competition with a known ligand. As to `O=C(Nc1ccc(Oc2ccccc2)cc1)c1cccnc1NCc1ccc(F)cc1`, the Ki in series [1] amounted to 135 nM.

The compound `CCc1cccc(NC(=O)c2cccnc2NCc2ccncc2)c1` registered a Ki in series [1] of 106 nM.

The compound `O=C(Nc1ccc(OC(F)(F)F)cc1)c1cccnc1NCc1ccncc1` showed a Ki in series [1] of 23 nM.

Compound `O=C(Nc1ccc(Cl)cc1)c1ncccc1NCc1ccncc1` registered a Ki in series [1] of more than 10000 nM.

Regarding `O=C(Nc1ccc(C(F)(F)F)cc1)c1cccnc1NCc1ccncc1`, in series [1], the affinity, expressed as Ki, was 9 nM.

For the compound `O=C(Nc1ccc(C2CCCCC2)cc1)c1cccnc1NCc1ccncc1`, in series [1], the affinity, expressed as Ki, was 2 nM.

In series [1], `CCOC(=O)c1coc(-c2cccc(NC(=O)c3cccnc3NCc3ccncc3)c2)c1` came in with a Ki of 29 nM.

On to `CC(O)c1cccc(NC(=O)c2cccnc2NCc2ccncc2)c1` (configuration not stated), for which the Ki in series [1] is more than 6660 nM.

Broadly, the IC50 is the concentration needed to halve the response being measured. The low end stands for greater potency, the high end for weaker potency. What is called AUC is the area under the concentration-time curve, a measure of exposure. A high value points to more exposure. The clearance is the volume of plasma or blood freed of the substance per unit of time. Low readings indicate a low capacity for elimination, high ones a high capacity for elimination. Usually bioavailability stands for dose-corrected exposure relative to a reference, in per cent. A low value points to little systemic uptake. As to `O=C(Nc1ccc(Cl)cc1)c1cccnc1NCc1ccncc1`, the IC50 in the series on HUVEC [2] is more than 1000 nM; with HUVEC [3], 8 nM. In series [4], this compound showed an AUC of 20000 ng·h/mL. Also, the Activity result in the series with A-431 was “Dose-dependent effect”. In series [5], this compound gave a Ki of 8 nM. In series [6], this compound showed a clearance of 73.3 mL/min/kg. The same compound gave a bioavailability in series [7] of 45%.

For the compound `O=C(Nc1ccccc1Oc1ccccc1)c1cccnc1NCc1ccncc1`, the Ki in series [1] is more than 20000 nM.

`O=C(Nc1ccc(Oc2ccccc2)cc1)c1cccnc1Nc1ccc2cn[nH]c2c1` returned a Ki in series [1] of 70 nM.

The compound `O=C(Nc1ccc(Oc2ccccc2)cc1)c1cccnc1Nc1csc2ccccc12` yielded a Ki in series [1] of more than 20000 nM.

`O=C(Nc1ccc(Cl)cc1)c1cc(Br)cnc1NCc1ccncc1` displayed a Ki in series [1] of 490 nM.

With `O=C(Nc1ccc(Cl)cc1)C1CCCCC1NCc1ccncc1` (configuration not stated), the Ki in series [1] is more than 10000 nM.

Turning to `O=C(Nc1ccc(Cl)c(Cl)c1)c1cccnc1NCc1ccncc1`, the Ki in series [1] worked out at 17 nM.

Take `CN1CCN(c2ccc(NC(=O)c3cccnc3NCc3ccncc3)cc2)CC1`: the Ki in series [1] was more than 6660 nM.

`O=C(Nc1ccc(Cl)c(C(F)(F)F)c1)c1cccnc1NCc1ccncc1` had a Ki in series [1] of 4 nM.

In the case of `Cc1ccc(C(=O)Nc2ccc(Cl)cc2)c(NCc2ccncc2)n1`, in series [5], the Ki is more than 10000 nM.

With `O=C(Nc1ccc(Cl)cc1)c1ccccc1NCc1ccncc1`, the inhibitory constant (Ki) in series [1] stood at 15 nM.

As to `O=C(Nc1cccc(Cl)c1)c1cccnc1NCc1ccncc1`, in series [1], affinity was put at a Ki of 2 nM. Also, the IC50 in the series with HUVEC [2] was more than 1000 nM; with HUVEC [3], 40 nM.

`O=C(Nc1ccc(Cl)cc1)c1cncnc1NCc1ccncc1`: in series [1], the Ki came to 140 nM.

The compound `O=C(Nc1ccc(Oc2ccccc2)cc1)c1cccnc1NCc1ccc2c(c1)OCO2` displayed a Ki in series [1] of 38 nM.

In turn, `O=C(Nc1ccc(Cl)cc1)c1sccc1NCc1ccncc1` registered a Ki in series [5] of 120 nM.

`O=C(Nc1cc(C(F)(F)F)cc(C(F)(F)F)c1)c1cccnc1NCc1ccncc1`: the Ki in series [1] was 8 nM.
